# Source: PubChem BioAssay (several laboratories)
# Diaph act CS = activates diaphorase or chemically reduces, flagging diaphorase assay artifacts | activation factor at 20 µM | 190,000 compounds, 0.005% hits | Diaphorase/resazurin coupled assay, resorufin fluorescence, 16 min; hits give high values; 1 = vehicle wells, 0 = NADH-free wells;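 active means diaphorase activity raised at least twofold by the compound at 20 µM; inactive means activation factor below 2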
#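 Material: purified diaphorase enzyme from Clostridium kluyveri / Medium: HEPES pH 7.4 buffer with MgCl2 and Tween 20 / Schedule: enzyme reaction of 16 min at room temperature / Measured by: resorufin fluorescence, excitation 544 nm, emission 590 nm / Evaluation: rise in resorufin formation, marking diaphorase activation or chemical reduction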
# HKDC1 inhibitor = HKDC1 (human) hexokinase inhibition; recombinant HKDC1, G6PDH/diaphorase resazurin coupled fluorescence; inhibition, % at 20 µM; 340,000 compounds, 0.16% hits;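 active means inhibition above about 35% when tested at 20 µM, limit read from the data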;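 further: plate controls were DMSO wells with enzyme for no effect and DMSO wells lacking enzyme for full effect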
# Target sequence (Q2TB90 whole entry, looked up): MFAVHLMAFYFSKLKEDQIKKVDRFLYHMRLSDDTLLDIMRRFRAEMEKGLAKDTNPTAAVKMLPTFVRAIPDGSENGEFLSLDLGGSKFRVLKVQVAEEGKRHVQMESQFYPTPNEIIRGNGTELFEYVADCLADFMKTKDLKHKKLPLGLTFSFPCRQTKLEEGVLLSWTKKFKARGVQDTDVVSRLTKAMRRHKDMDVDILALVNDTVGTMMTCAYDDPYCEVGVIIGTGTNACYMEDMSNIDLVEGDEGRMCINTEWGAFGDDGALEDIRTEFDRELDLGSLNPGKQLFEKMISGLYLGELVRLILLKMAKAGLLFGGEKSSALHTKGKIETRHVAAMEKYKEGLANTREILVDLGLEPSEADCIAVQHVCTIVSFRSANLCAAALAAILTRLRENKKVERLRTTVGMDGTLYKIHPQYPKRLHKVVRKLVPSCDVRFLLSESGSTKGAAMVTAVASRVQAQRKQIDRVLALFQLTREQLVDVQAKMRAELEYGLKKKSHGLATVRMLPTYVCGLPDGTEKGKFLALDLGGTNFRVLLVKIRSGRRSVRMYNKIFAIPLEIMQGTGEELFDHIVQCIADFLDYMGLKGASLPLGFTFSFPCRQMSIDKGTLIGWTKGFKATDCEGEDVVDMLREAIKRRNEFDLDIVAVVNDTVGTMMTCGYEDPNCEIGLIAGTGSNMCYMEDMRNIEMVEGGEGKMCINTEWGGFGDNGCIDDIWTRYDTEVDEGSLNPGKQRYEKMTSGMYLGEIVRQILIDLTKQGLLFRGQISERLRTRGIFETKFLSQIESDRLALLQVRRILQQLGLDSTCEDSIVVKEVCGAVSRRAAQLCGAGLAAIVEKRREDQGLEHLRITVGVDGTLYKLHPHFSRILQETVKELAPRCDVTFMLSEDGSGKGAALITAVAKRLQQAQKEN
#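 Assay system – recombinant HKDC1 (HK5) hexokinase enzyme, produced in-house · Input – HKDC1 at 5 µg/mL · Reagent – glucose plus 1 mM ATP as hexokinase substrates · Timing – 90 min reaction incubation at room temperature, dark · Measured by – G6PDH/diaphorase-coupled fluorescence, 1 mM NADP, 100 µM resazurin, 525/613 nm · Benchmarks – DMSO-enzyme wells negative, buffer-substituted wells positive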
# Diaphorase inh = counter-screen for diaphorase-based assays: diaphorase inhibitors and chemical oxidizers; 190,000 compounds, 0.69% hits; AID 1217; inhibition, % at 20 µM; diaphorase resazurin-to-resorufin fluorescence, NADH, 16 min; bacterial (C. kluyveri) enzyme, not human;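 active means primary screen inhibition at 20 µM above a set limit, cut at about 50% in these data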;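 further: plate controls were DMSO with full reaction for no effect and wells lacking NADH for full effect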
#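 material = Clostridium kluyveri diaphorase enzyme | amount = 0.14 U/mL diaphorase, enzyme working solution | schedule = incubation 16 min, room temperature | detection = fluorescence of resorufin formed from resazurin, Ex 544/Em 590 nm | benchmarks = positive control minus NADH, DMSO neutral control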
# PfGluPho inh = PfG6PD (Plasmodium falciparum) enzyme inhibition; PfGluPho enzyme, NADPH resazurin-diaphorase fluorescence; inhibition, % at 20 µM; 350,000 compounds, 0.78% hits;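 active means inhibition reaching at least a set limit at 20 µM in the primary screen, cut at about 59% in these data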;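 further: 0% = DMSO wells with substrate and 100% = DMSO wells lacking glucose-6-phosphate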
# G6PDH counter = counter-screen for G6PDH assay hits: L. mesenteroides G6PDH inhibition. Purified L. mesenteroides G6PDH, diaphorase/resazurin coupled fluorescence, 45 min. inhibition, % at 5 µM. 200,000 compounds, 0.12% hits. AID 1020; in the data active means inhibition above about 50%
# Tb hexokinase = blocks Trypanosoma brucei hexokinase 1 activity; inhibition, % at 10 µM; recombinant TbHK1, G6PDH-coupled NADH A340; 220,000 compounds, 0.11% hits; AID 1430;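 active means inhibition of 50% or more in the single-dose primary screen; inactive means inhibition below 50%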
# HKDC1 act conf = confirmation of human HKDC1 activators | shares compounds with HKDC1 inhibitor | 740 compounds, 14% hits | AID 504708 | inhibition, % at 20 µM | recombinant HKDC1, G6PDH/diaphorase resazurin fluorescence; hits give low values;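 active means inhibition at or below a set negative limit, negative inhibition meaning the enzyme was activated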
# Numbers without * were called inactive; x = not tested or not shown. Sampled rows, rich in hits. Any-hit rate of the full collection: about 1.3%.
SMILES,Diaph act CS,HKDC1 inhibitor,Diaphorase inh,PfGluPho inh,G6PDH counter,Tb hexokinase,HKDC1 act conf
O=C(Nc1ccc(F)cc1)C(=O)c1c(O)[nH]c2ccc([N+](=O)[O-])cc12,x,42*,x,16,x,-41,-4
CCNc1nc(NCC)nc(N/N=C/c2ccc(N(C)C)cc2)n1,1.2,-8,-16,-17,2,-58,x
O=C(COC(=O)C(O)c1ccccc1)NC12CC3CC(CC(C3)C1)C2 (stereo not given),0.8,-7,15,-18,-2,1,x
Cc1cccc(/C=C/C(=O)c2ccc([N+](=O)[O-])o2)c1,x,50*,x,48,x,x,12
Oc1ccc(/C=N/Nc2ccnc3cc(Cl)ccc23)c(O)c1O,x,37*,x,53,x,x,-21
CCOC(=O)c1c(NC(=S)Nc2ccc(Cl)cc2)sc(C)c1C,0.9,-9,8,-2,4,6,x
O=C(O)c1[nH]c2ccccc2c1C(c1cc(Cl)cc([N+](=O)[O-])c1O)c1c(C(=O)O)[nH]c2ccccc12,x,38*,x,-38,x,x,32
COC(=O)c1cc(=O)nc2sc(-c3cccs3)nn12,0.9,-4,9,8,1,-25,x
Cc1ccc(CCNC(=O)CCc2nc3ccccc3[nH]2)cc1,0.9,3,6,-17,23,20,x
S=C(NCCc1ccc(Cl)cc1)NCc1ccccc1,x,-63,x,-3,x,x,-12
CCOC(=O)C(C(=O)OCC)c1cc(Br)c2noc3c2c1C(=O)c1ccccc1-3,0.4,54*,62*,84*,56*,-9,28
O=C(O)c1cc(N2N=C(C(F)(F)F)/C(=C/C=C/c3ccco3)C2=O)ccc1Cl,0.4,46*,56*,27,19,16,57
COc1ccc(NC(=O)C2C(=O)N(C)C3(C)CC2c2ccccc2O3)cc1 (stereo not given),0.9,-1,6,8,2,2,x
NC1=C(Cl)C(=O)c2ccccc2C1=O,x,-16,x,-94,x,x,x
COC(=O)[C@]1(Cc2ccccc2)N[C@H](CN(C)C(=O)c2ccccc2)[C@@H]2C(=O)N(Cc3ccccc3)C(=O)[C@@H]21,x,8,x,-5,x,x,x
CCC(C)Nc1c2c(nc3c(-c4ccccc4)c(C)nn13)CCC2 (stereo not given),0.8,-5,19,11,4,-8,x
COC(=O)C1CN(C(=O)C(C)Oc2ccc(C(C)C)cc2)c2ccccc2O1 (stereo not given),x,4,x,9,x,x,x
CCOc1cc(C(=O)Nc2ccc(C)cc2C)ccc1OCC(=O)N1CCCCC1,0.9,-11,13,5,-16,0,x
O=C(NCc1ccccn1)c1cc(S(=O)(=O)N2CCN(c3ccccc3)CC2)ccc1Cl,0.8,73*,19,5,4,5,-3
O=C1C(Cl)=C(N2CCC(C(=O)O)CC2)C(=O)c2ccccc21,x,50*,x,43,x,-1,57
Cc1ccccc1-n1c(SC/C(O)=C(\C#N)c2nc3ccccc3[nH]2)nnc1-c1ccncc1,0.6,4,43,-1,-1,-16,x
O=S(=O)(Nc1ccc(O)c2ccccc12)c1ccc(F)cc1,x,43*,x,33,x,x,6
O=Cc1[nH]c2ccccc2c1N(C(=O)CCl)c1ccccc1,x,35*,x,9,x,-21,34
Cn1c(=O)c2[nH]c(Cc3ccsc3)nc2n(C)c1=O,x,-2,x,2,x,x,x
Cc1ccccc1/C=C/C(=O)c1ccc([N+](=O)[O-])o1,x,46*,x,80*,x,x,36
SMILES,Diaph act CS,HKDC1 inhibitor,Diaphorase inh,PfGluPho inh,G6PDH counter,Tb hexokinase,HKDC1 act conf
Cc1ccc(C(=O)CSc2n[nH]c(-c3ccco3)n2)cc1C,0.5,31,54*,10,9,6,31
COc1ccccc1N1CCN(C(=O)NCc2cccc(C(F)(F)F)c2)CC1,x,-1,x,12,x,x,x
Cc1ccc(N=C2C(=S)N(c3ccc(C)cc3)C(=N)N2/N=C/c2ccc(Cl)cc2)cc1,1.1,-119,-6,31,6,-18,-45*
CCc1ccc(S(=O)(=O)Nc2ccc(O)c3ccccc23)cc1,x,44*,x,10,x,x,20
Clc1ccc(-c2nc3ccccn3c2CN2CCCCC2)cc1,0.9,-4,8,-5,0,3,x
O=C(CN1C(=O)NC2(CCCCCCC2)C1=O)Nc1ccc(Cl)cc1,x,1,x,4,x,x,x
Cc1nc2[nH]c(=S)[nH]c(=O)c2nc1C,x,-5,x,18,x,x,x
O=C(COc1ccccc1[N+](=O)[O-])N/N=C/c1ccc(O)c([N+](=O)[O-])c1,1,0,-2,5,8,-13,x
COc1cc(Cc2ccc(N)c(OC)c2)ccc1N,0.9,1,10,14,-2,-5,x
COc1cccc(-c2nnc3sc(-c4ccccc4)nn23)c1,0.8,1,18,-3,13,-10,x
COc1cc(C2c3c([nH]c(=O)[nH]c3=O)Nc3ccc4ccccc4c32)cc(OC)c1OC (stereo not given),0.5,37*,53*,-4,7,-9,44
COc1ccc(Cc2n[nH]c(=S)n2NC(=O)Nc2ccc(Cl)c(Cl)c2)cc1,x,1,x,9,x,-10,x
CC1(C)Cc2c(c(N3CCOCC3)nc3sc4c(NCC5CCCO5)nnnc4c23)CS1 (stereo not given),x,45*,x,52,x,-17,12
CC(C)CC(=O)NC(=S)Nc1cccc2nsnc12,0.8,12,19,17,0,-1,x
CN(C(=O)COc1ccccc1C(=O)NCCc1ccccc1)c1ccccc1,0.9,-6,6,-5,5,2,x
O=S(=O)(c1ccccc1)c1cc(O)ccc1O,0.8,19,20,16,15,-11,x
CC1(C2CC2)NC(=O)N(CC(=O)Nc2ccc(OC(F)F)cc2)C1=O (stereo not given),x,x,x,10,x,x,x
COc1cc(SC#N)ccc1N=Cc1c(C)[nH]n(-c2ccc(Cl)cc2)c1=O,1,-41,4,14,3,-38,-38*
CCCn1cnnc1CNC(=O)C1CCC(=O)N(CCc2ccc(OC)cc2)C1 (stereo not given),x,-7,x,-3,x,x,x
Cc1onc(-c2ccccc2)c1C(=O)NCc1ccco1,0.9,-8,15,-5,-8,1,x
Cc1cccc(OCC(=O)NCC(=O)N/N=C/c2cc(Br)ccc2OCc2ccccc2)c1,0.8,-5,22,19,-4,26,x
Cc1ccc(OCc2cc(C(=O)N(C)CCc3nc4ccccc4[nH]3)no2)cc1C,x,1,x,2,x,x,x
O=S1(=O)N=C(Nc2ccc(N3CCOCC3)cc2)c2ccccc21,0.9,-6,13,-2,2,-12,x
